Test results as given in ChEMBL document CHEMBL1152646, “Synthesis, molecular docking and biological evaluation of metronidazole derivatives as potent Helicobacter pylori urease inhibitors” (Bioorg Med Chem, 2009).
pIC50: −log10 of the molar value. Activity calls are given as the source filed them. The calls are words filed in the database; no cut-off is given here.

biological target: Urease subunit alpha/Urease subunit beta (Helicobacter pylori (strain ATCC 700392 / 26695) (Campylobacterpylori), UniProt P69996); assay: Inhibition of Helicobacter pylori ATCC 43504 urease assessed as ammonia production after 3 hrs by indophenol method
Summary of the method: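 Crude urease came from H. pylori grown 24 h at 37 °C, microaerobic, in brucella broth with 10% heat-inactivated horse serum. Cells were PBS-washed, frozen at -80 °C, sonicated 60 s in water with protease inhibitors, and mixed 1:1 with glycerol. Enzyme (4 U) and compound were preincubated at room temperature. Percent inhibition was screened at 1 mM; IC50 came from dose–response curves (≥3 experiments, mean S.D.).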

Chain of Urease subunit alpha/Urease subunit beta (P69996 whole entry): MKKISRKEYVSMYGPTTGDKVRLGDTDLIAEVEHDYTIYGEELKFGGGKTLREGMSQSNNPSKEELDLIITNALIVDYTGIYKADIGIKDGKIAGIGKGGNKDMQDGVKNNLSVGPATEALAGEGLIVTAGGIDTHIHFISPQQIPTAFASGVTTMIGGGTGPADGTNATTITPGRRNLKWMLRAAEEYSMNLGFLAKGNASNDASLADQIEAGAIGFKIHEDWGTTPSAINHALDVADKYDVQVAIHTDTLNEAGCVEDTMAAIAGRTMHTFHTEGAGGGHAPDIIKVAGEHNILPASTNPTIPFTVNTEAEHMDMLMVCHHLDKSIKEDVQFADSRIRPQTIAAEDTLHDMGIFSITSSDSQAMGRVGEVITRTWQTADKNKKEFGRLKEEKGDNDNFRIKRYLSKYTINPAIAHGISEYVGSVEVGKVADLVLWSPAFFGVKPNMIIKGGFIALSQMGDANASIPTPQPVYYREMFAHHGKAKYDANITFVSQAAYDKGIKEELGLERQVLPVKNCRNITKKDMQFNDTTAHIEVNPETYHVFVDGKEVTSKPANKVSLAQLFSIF
Chain of Urease subunit alpha/Urease subunit beta (P14916 whole entry, further chain): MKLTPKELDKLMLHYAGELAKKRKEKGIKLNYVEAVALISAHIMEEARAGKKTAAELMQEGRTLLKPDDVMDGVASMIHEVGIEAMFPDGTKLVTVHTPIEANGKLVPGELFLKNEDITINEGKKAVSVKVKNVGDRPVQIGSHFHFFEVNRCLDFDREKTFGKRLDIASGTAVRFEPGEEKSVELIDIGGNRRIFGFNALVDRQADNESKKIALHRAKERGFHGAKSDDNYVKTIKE

SMILES | pIC50
Cc1ncc([N+](=O)[O-])n1CCOC(=O)c1cc(Br)ccc1OCCn1c([N+](=O)[O-])cnc1C | 4.59
Cc1ncc([N+](=O)[O-])n1CCOC(=O)c1cc(Cl)ccc1OCCn1c([N+](=O)[O-])cnc1C | 4.92

biological target: Urease subunit alpha/Urease subunit beta (Helicobacter pylori (strain ATCC 700392 / 26695) (Campylobacterpylori)) (UniProt P69996+P14916); assay: Inhibition of Helicobacter pylori ATCC 43504 urease assessed as ammonia production at 1 mM after 3 hrs by indophenol method
Summary of the method: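 Crude urease from H. pylori ATCC 43504 grown 24 h at 37 °C microaerobically in brucella broth with 10% heat-inactivated horse serum; cells PBS-washed, stored at -80 °C, sonicated 60 s in water with protease inhibitors, extract mixed 1:1 with glycerol. Enzyme (4 U) preincubated 3 h at room temperature with compound; ammonia measured by indophenol method; percent inhibition.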

Chain of Urease subunit alpha/Urease subunit beta (Helicobacter pylori (strain ATCC 700392 / 26695) (Campylobacterpylori)) (P14916 whole entry, looked up): as the sequence (P14916 whole entry, further chain) above
Chain of Urease subunit alpha/Urease subunit beta (Helicobacter pylori (strain ATCC 700392 / 26695) (Campylobacterpylori)) (P69996 whole entry, looked up): as the sequence (P69996 whole entry) above

SMILES | inhibition
Cc1ncc([N+](=O)[O-])n1CCOc1c(Cl)cc(Cl)cc1C(=O)O | 56.8%
Cc1ncc([N+](=O)[O-])n1CCOC(=O)c1cc(S(=O)(=O)O)ccc1OCCn1c([N+](=O)[O-])cnc1C | 61.2%
Cc1ncc([N+](=O)[O-])n1CCO | inactive
Cc1ccc(C(=O)O)c(OCCn2c([N+](=O)[O-])cnc2C)c1 | inactive
Cc1ccc(S(=O)(=O)OCCn2c([N+](=O)[O-])cnc2C)cc1 | 78.1%
Cc1ccc(OCCn2c([N+](=O)[O-])cnc2C)c(C(=O)OCCn2c([N+](=O)[O-])cnc2C)c1 | 48.4%
Cc1ncc([N+](=O)[O-])n1CCOc1c(I)cc(I)cc1C(=O)O | 53.9%
Cc1cccc(C(=O)OCCn2c([N+](=O)[O-])cnc2C)c1OCCn1c([N+](=O)[O-])cnc1C | 42.1%
Cc1ncc([N+](=O)[O-])n1CCOC(=O)c1cc(Br)ccc1OCCn1c([N+](=O)[O-])cnc1C | 93.9%
Cc1ncc([N+](=O)[O-])n1CCOc1cc(N)ccc1C(=O)O | 38.3%
Cc1ccc(C(=O)OCCn2c([N+](=O)[O-])cnc2C)c(OCCn2c([N+](=O)[O-])cnc2C)c1 | 38.3%
Cc1ncc([N+](=O)[O-])n1CCOc1c(Br)cc(Br)cc1C(=O)O | 56.1%
Cc1ncc([N+](=O)[O-])n1CCOC(=O)c1cc(I)ccc1OCCn1c([N+](=O)[O-])cnc1C | 78.7%
Cc1ncc([N+](=O)[O-])n1CCOC(=O)c1ccc(Cl)cc1OCCn1c([N+](=O)[O-])cnc1C | 82.2%
Cc1ncc([N+](=O)[O-])n1CCOC(=O)c1cc(Cl)ccc1OCCn1c([N+](=O)[O-])cnc1C | 95.3%
